Assay results reported in ChEMBL document CHEMBL3046392, “Antifungal activities of N-arylbenzenesulfonamides against phytopathogens and control efficacy on wheat leaf rust and cabbage club root diseases” (Biosci Biotechnol Biochem, 2002).
In brackets after ≈: the same amount, converted by molar mass.

Experiments:
Format in all cases: functional
Rhizoctonia solani = test: Antifungal activity against Rhizoctonia solani assessed as mycelial growth inhibition after 2 to 6 days; conditions: read-out: ED50 (the source's name)
In short: (§1)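 Serially diluted compound was mixed into 1/5-strength PDA plates at […]. A 5-mm agar plug of each fungus was placed at the plate centre, with three replicate plates per concentration per fungus. Plates were incubated at 25 °C for 2–6 days, radial growth was measured, and ED₅₀ for mycelial growth inhibition was derived by probit analysis.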

Botrytis cinerea [1] = test: Antifungal activity against Botryotinia fuckeliana assessed as mycelial growth inhibition after 2 to 6 days; conditions: read-out: ED50 (the source's name); in short: as §1
Phytophthora capsici [2] = test: Antifungal activity against Phytophthora capsici assessed as mycelial growth inhibition after 2 to 6 days; conditions: read-out: ED50 (the source's name); in short: as §1
Globisporangium ultimum = test: Antifungal activity against Pythium ultimum assessed as mycelial growth inhibition after 2 to 6 days; conditions: read-out: ED50 (the source's name); in short: as §1
Plasmodiophora brassicae [3] = test: Antifungal activity against Plasmodiophora brassicae in cabbage seedlings transplanted after soil infestation with fungus followed by compound application to soil assessed as cabbage club root disease control efficacy at 167 ug/ml measured after 35 days post fungal inoculation
In short: (§2)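 Soil was inoculated with P. brassicae spore suspension (2×10⁶ spores/ml), then cabbage seedlings were transplanted. 10 ml of each compound solution was applied to assess disease suppression. Disease severity was assessed 35 days after inoculation, with control value calculated relative to untreated plants.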

Plasmodiophora brassicae [4] = test: Antifungal activity against Plasmodiophora brassicae in cabbage seedlings transplanted after soil infestation with fungus followed by compound application to soil assessed as cabbage club root disease control efficacy at 500 ug/ml measured after 35 days post fungal inoculation; in short: as §2
Plasmodiophora brassicae [5] = test: Antifungal activity against Plasmodiophora brassicae in cabbage seedlings transplanted after soil infestation with fungus followed by compound application to soil assessed as cabbage club root disease control efficacy at 19 ug/ml measured after 35 days post fungal inoculation; in short: as §2
Plasmodiophora brassicae [6] = test: Antifungal activity against Plasmodiophora brassicae in cabbage seedlings transplanted after soil infestation with fungus followed by compound application to soil assessed as cabbage club root disease control efficacy at 56 ug/ml measured after 35 days post fungal inoculation; in short: as §2
Corticium = test: Antifungal activity against Corticium sasaki Matsu infected compound pre-treated rice seedlings at third-leaf stage assessed as rice sheath blight disease control values at 50 ug/ml measured after 4 days post fungal inoculation
In short: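 Rice seedlings at third-leaf stage were sprayed with compound in water+methanol (95+5) plus Tween 20 (250 mg/l) and left 24 h. They were inoculated with 7-day-old wheat–rice bran cultures of C. sasaki and held 4 days dark at 25 °C, 100% RH, then 4 days in a growth chamber (25 °C, 100% RH, 12 h light). Control value was calculated from disease severity relative to untreated plants.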

Puccinia recondita = test: Antifungal activity against Puccinia recondita infected on compound pre-treated wheat seedlings at first-leaf stage assessed as wheat leaf rust disease control values at 50 ug/ml measured after 7 days post fungal inoculation
In short: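 First-leaf wheat seedlings were sprayed with compound in water+methanol (95+5) with Tween 20 (250 mg/l) and left 24 h. They were sprayed with P. recondita spores (0.67 g/l, Tween 20 250 mg/l) and kept 1 day in a moist chamber at 20 °C, then moved to an incubation room. Infected leaf area was rated 7 days post-inoculation and converted to a control value relative to untreated plants.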

Blumeria hordei = test: Antifungal activity against Blumeria graminis f. sp. hordei infected compound pre-treated barley seedlings at first-leaf stage assessed as barley powdery mildew disease control values at 50 ug/ml measured after 7 days post fungal inoculation
In short: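 Pot-grown barley seedlings at first-leaf stage were sprayed with compound dissolved in water+methanol (95+5) containing Tween 20 (250 mg/l), left 24 h, then inoculated with the powdery mildew fungus. Control value = 100 × (untreated − treated severity)/untreated severity.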

Pyricularia grisea = test: Antifungal activity against Magnaporthe grisea infected on compound pre-treated rice seedlings at second-leaf stage assessed as rice blast disease control values at 50 ug/ml measured after 5 days post fungal inoculation
In short: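 Rice seedlings grown in greenhouse pots at 25±5 °C, sprayed with compound in water+methanol (95+5) containing Tween 20 (250 mg/l) as wetting agent, left 24 h, then inoculated with M. grisea. Disease severity read as percentage infected leaf area 5 days after inoculation. Control value (%) = 100 × (untreated severity − treated severity)/untreated severity.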

Botrytis cinerea [7] = test: Antifungal activity against Botryotinia fuckeliana infected compound pre-treated tomato seedlings at second-leaf stage assessed as tomato gray mould disease control values at 50 ug/ml measured after 3 to 4 days post fungal inoculation
In short: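 Greenhouse-grown potted tomato seedlings at second-leaf stage were sprayed with compound in water+methanol (95+5) with Tween 20 (250 mg/l), left 24 h, then spray-inoculated with B. cinerea spore suspension. Plants were kept in the dark at 25 °C, 100% RH. Severity was scored after 3–4 days, and control value = 100 × (untreated − treated severity)/untreated severity.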

Phytophthora capsici [8] = test: Antifungal activity against Phytophthora capsici infected on compound pre-treated tomato seedlings at second-leaf stage assessed as tomato late blight disease control values at 50 ug/ml measured after 3 to 4 days post fungal inoculation

Row | Compound | EC50 (Rhizoctonia solani) [µg/mL] | EC50 (Botrytis cinerea [1]) [µg/mL] | EC50 (Phytophthora capsici [2]) [µg/mL] | EC50 (Globisporangium ultimum) [µg/mL] | Efficacy (Plasmodiophora brassicae [3]) [%] | Activity (Plasmodiophora brassicae [4]) [%] | Efficacy (Plasmodiophora brassicae [5]) [%] | Efficacy (Plasmodiophora brassicae [6]) [%] | Activity (Corticium) [%] | Activity (Puccinia recondita) [%] | Efficacy (Plasmodiophora brassicae [4]) [%] | Activity (Blumeria hordei) [%] | Activity (Pyricularia grisea) [%] | Activity (Botrytis cinerea [7]) [%] | Activity (Phytophthora capsici [8]) [%]
1 | O=[N+]([O-])c1ccc(NS(=O)(=O)c2ccccc2)c(C(F)(F)F)c1 | 28.5 (≈ 82.3 µM) | 33.1 (≈ 95.6 µM) | 18.5 (≈ 53.4 µM) | 19.3 (≈ 55.8 µM) |  |  |  |  |  |  |  |  |  |  | 
2 | O=[N+]([O-])c1ccc(NS(=O)(=O)c2ccc(Cl)c(C(F)(F)F)c2)c(Cl)c1 [FLUSULFAMIDE] |  |  |  |  | 42 | 62 | 0 | 17 |  |  |  |  |  |  | 
3 | O=S(=O)(Nc1ccccc1)c1ccccc1 [PHENYL(PHENYLSULFONYL)AMINE] | 68.9 (≈ 295 µM) | 239 (≈ 1030 µM) | 66.6 (≈ 285 µM) | 75.4 (≈ 323 µM) |  |  |  |  |  |  |  |  |  |  | 
4 | O=[N+]([O-])c1ccc(NS(=O)(=O)c2ccccc2)c(Cl)c1 | 14.4 (≈ 46 µM) | 28 (≈ 89.5 µM) | 9 (≈ 28.8 µM) | 5.4 (≈ 17.3 µM) | 82 |  | 17 | 83 | 0 | 9 | 95 | 2 | 3 | 0 | 0
5 | O=[N+]([O-])c1cccc(S(=O)(=O)Nc2ccc([N+](=O)[O-])cc2C(F)(F)F)c1 | 26.2 (≈ 67 µM) |  | 233 (≈ 595 µM) | 155 (≈ 397 µM) |  |  |  |  |  |  |  |  |  |  | 
6 | O=[N+]([O-])c1cccc(S(=O)(=O)Nc2ccc([N+](=O)[O-])cc2Cl)c1 | 34.8 (≈ 97.3 µM) | 63.6 (≈ 178 µM) | 7 (≈ 19.6 µM) | 7.2 (≈ 20.1 µM) |  |  |  |  |  |  |  |  |  |  | 
7 | O=[N+]([O-])c1ccc(NS(=O)(=O)c2ccccc2)cc1 | 42.3 (≈ 152 µM) | 65.7 (≈ 236 µM) | 10.3 (≈ 37 µM) | 6.9 (≈ 24.8 µM) |  |  |  |  |  |  |  |  |  |  | 
8 | O=[N+]([O-])c1cccc(S(=O)(=O)Nc2ccc(F)c(C(F)(F)F)c2)c1 | 6 (≈ 16.5 µM) | 3.5 (≈ 9.61 µM) | 60.8 (≈ 167 µM) | 10.1 (≈ 27.7 µM) |  |  |  |  |  |  |  |  |  |  | 
9 | O=S(=O)(Nc1ccc(F)c(C(F)(F)F)c1)c1ccccc1 | 16.8 (≈ 52.6 µM) | 10.7 (≈ 33.5 µM) | 5.6 (≈ 17.5 µM) | 13.5 (≈ 42.3 µM) |  |  |  |  |  |  |  |  |  |  | 
10 | O=S(=O)(Nc1ccc(C(F)(F)F)cc1)c1ccccc1 | 24.1 (≈ 80 µM) | 14.8 (≈ 49.1 µM) | 14.6 (≈ 48.5 µM) | 11.7 (≈ 38.8 µM) | 0 |  | 0 | 0 | 0 | 0 | 0 | 0 | 0 | 0 | 0
